Bioassay records: PubChem BioAssay, Broad Institute
Many of the other results were omitted from the sample, so hits are more common in it than they were.
T cruzi growth-1 = inhibitors of T. cruzi proliferation | AID 624255 | 77,000 compounds, 5.9% hits | T. cruzi beta-gal in NIH3T3, GalScreen luminescence, 90 h | inhibition, % at 8.34 µM;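 active = mean inhibition above about 93%, with at least 55% of replicates each passing it, limit read from the data, passing the limit was not always enough; inconclusive = only one of those two conditions holds; inactive = neither condition holds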
KDM4C inh = inhibitors of human demethylase GASC-1 KDM4C | GST-KDM4C 2-372, H3K9me3 peptide, LANCE TR-FRET | inhibition, % at 12.5 µM | 96,000 compounds, 0.15% hits;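 active = mean replicate inhibition above about 25%, with at least 55% of replicates also reaching it, limit read from the data, passing the limit was not always enough; inconclusive = only one of those two conditions met; inactive = neither condition met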
Target sequence (Q9H3R0 2-372 limits assumed): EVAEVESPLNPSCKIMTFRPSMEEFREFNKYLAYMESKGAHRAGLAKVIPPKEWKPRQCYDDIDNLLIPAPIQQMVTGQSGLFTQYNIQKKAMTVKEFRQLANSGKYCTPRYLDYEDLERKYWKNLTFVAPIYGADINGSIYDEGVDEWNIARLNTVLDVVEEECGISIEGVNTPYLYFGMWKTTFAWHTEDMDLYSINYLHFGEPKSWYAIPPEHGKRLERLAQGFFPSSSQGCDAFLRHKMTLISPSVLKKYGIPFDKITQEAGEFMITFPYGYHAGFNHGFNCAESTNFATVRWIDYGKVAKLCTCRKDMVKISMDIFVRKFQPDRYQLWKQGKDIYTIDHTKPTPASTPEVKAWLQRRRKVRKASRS
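Compound: one test concentration per compound; Material: GST-GASC-1 enzyme fragment 2-372; Amount: GASC-1 enzyme at 10 nM final in reaction; Also added: H3K9me3 peptide substrate, Fe(II), 2-oxoglutarate; Technique: LANCE TR-FRET; Times: 30 min demethylation and 1 h detection at room temperature.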
IDH1 mut inh = inhibitors of human IDH1 R132H. O75874. IDH1 R132H reductase, diaphorase/resazurin fluorescence, 60 min. inhibition, % at 10 µM. 70,000 compounds, 0.18% hits; in the data active = inhibition above about 34%; inconclusive = no clear call, values can overlap the other calls; inactive = below about 11%;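 also: 0% = DMSO and 100% = no enzyme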
T cruzi growth-2 = inhibitors of T. cruzi proliferation. 5,600 compounds, 72% hits. shares compounds with T cruzi growth-1. inhibition, % at 8.35 µM. T. cruzi beta-gal in NIH3T3, GalScreen luminescence, 90 h;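 active = mean replicate inhibition above about 95% and at least 55% of replicates individually reaching it, limit read from the data; inconclusive = only one of the two criteria is met; inactive = neither criterion is met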
T cruzi growth-3 = blocks T. cruzi growth in NIH3T3 host cells. T. cruzi beta-gal in NIH3T3, GalScreen luminescence, 90 h. 5,600 compounds, 21% hits. inhibition, % at 2.09 µM. shares compounds with T cruzi growth-1;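 active = mean inhibition above about 95%, with at least 55% of replicates also reaching it, limit read from the data; inconclusive = meets just one of the two conditions; inactive = meets neither condition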;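 also: plate controls were neutral control median for no effect and positive control median for full effect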
NIH3T3 tox = NIH/3T3 (mouse) viability loss. NIH/3T3 viability, CellTiter-Glo ATP luminescence, 90 h. AID 651742. cytotoxicity (signal decrease), % at 8.35 µM. 5,600 compounds, 14% hits. shares compounds with T cruzi growth-1;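 active = mean signal decrease across replicates above about 35% based on untreated-well scatter, with enough replicates individually passing, limit read from the data; inconclusive = no rule stated though some were filed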;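 also: 0% = median of neutral control wells and 100% = median of positive control wells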
3T3 cytotox 2 = NIH/3T3 (mouse) viability loss | inhibition, % at 24.9 µM | 5,600 compounds, 56% hits | shares compounds with T cruzi growth-1 | NIH/3T3 viability, CellTiter-Glo ATP luminescence, 90 h;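 active = mean loss of cell viability signal at or above a set limit, and enough replicates individually reaching it; inconclusive = meets only the mean limit or only the replicate share; inactive = meets neither condition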;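 also: 0% = median of neutral control wells and 100% = median of positive control wells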
Starred values were filed as active, the others as inactive; u = inconclusive; x = not tested or not shown.

SMILES	T cruzi growth-1	KDM4C inh	IDH1 mut inh	T cruzi growth-2	T cruzi growth-3	NIH3T3 tox	3T3 cytotox 2
CN(C)CC#Cc1ccc([C@@H]2[C@@H](CO)N3CCCCN(C(=O)CN(C)C)C[C@@H]23)cc1	19	3	x	x	x	x	x
COc1ccc(C#Cc2ccc([C@@H]3[C@@H](CO)N4CCCCN(C(=O)c5ccncc5)C[C@H]34)cc2)cc1	112*	1	x	107*	38	45*	103*
COc1ccc(S(=O)(=O)Nc2ccc3c(c2)C(=O)N([C@@H](C)CO)C[C@@H](C)[C@@H](CN(C)S(=O)(=O)c2ccc(OC)cc2)OCCCC[C@H](C)O3)cc1	63	0	-1	x	x	x	x
O=C(CSc1nnc(-c2ccco2)o1)c1ccc2c(c1)OCCO2	x	x	0	x	x	x	x
C[C@@H]1CN([C@@H](C)CO)S(=O)(=O)c2ccc(C#C[C@@H](C)O)cc2O[C@H]1CN(C)Cc1ccncc1	102*	4	x	101*	66	29	27*
CC(C)(C)c1ccc(C(=O)NCCNc2ccccc2[N+](=O)[O-])cc1	x	x	0	x	x	x	x
Cc1noc(C)c1NC(=O)N(C)C[C@H]1Oc2ccc(NS(C)(=O)=O)cc2CC(=O)N([C@@H](C)CO)C[C@@H]1C	-2	-1	0	x	x	x	x
O=C(C[C@@H]1CC[C@@H]2[C@H](COC[C@H](O)CN2Cc2nccs2)O1)N1CCC(Cc2ccccc2)CC1	54	1	x	x	x	x	x
C[C@@H]1CCCCO[C@@H](CN(C)CC2CCCCC2)[C@@H](C)CN([C@H](C)CO)C(=O)c2cc(NC(=O)Nc3cccc4ccccc34)ccc2O1	u	-1	x	105*	105*	18	36*
COc1ccc(-c2cc(C(F)(F)F)nc(SCC(=O)N(C)c3ccccc3)n2)cc1OC	x	x	0	x	x	x	x
C[C@@H]1CN([C@@H](C)CO)C(=O)c2cc(NS(=O)(=O)c3ccc(F)cc3)ccc2O[C@@H](C)CCCCO[C@@H]1CN(C)C(=O)Nc1cccc2ccccc12	101*	0	x	104*	55	21	18
C[C@@H]1CCCCO[C@H](CN(C)C(=O)Nc2ccc(C(F)(F)F)cc2)[C@@H](C)CN([C@H](C)CO)C(=O)c2cc(NC(=O)Nc3ccc(C(F)(F)F)cc3)ccc2O1	103*	0	-2	101*	u	1	16
C[C@H](CO)N1C[C@H](C)[C@H](CN(C)S(=O)(=O)c2cccs2)OCCCC[C@H](C)Oc2ccc(NS(=O)(=O)c3ccc(Cl)cc3)cc2C1=O	104*	-1	0	102*	84	-9	5
CN(C)c1ccc2c(c1)[C@H]1C[C@H](CC(=O)NCc3ccc(-c4ccccc4)cc3)O[C@@H](CO)[C@H]1O2	114*	4	-1	110*	102*	5	4
Cc1ccccc1OC(C)c1nc(-c2ccccn2)no1 (stereo not given)	x	x	-1	x	x	x	x
COc1cccc(C(=O)COc2ccc(NC(=O)c3ccccc3Cl)cc2)c1	x	x	0	x	x	x	x
O=C(CSc1nnc(Nc2ccccc2)n1-c1ccccc1)Nc1ccccc1Cl	x	x	0	x	x	x	x
C[C@H](CO)N1C[C@H](C)[C@H](CN(C)Cc2cccnc2)Oc2cc(C#CCN(C)C)ccc2S1(=O)=O	91*	2	0	95*	77	24	u
CC1C(=O)C(=O)[C@@H]2O[C@@H]2C1=O (stereo not given in full)	x	x	0	x	x	x	x
C[C@@H]1CCCCO[C@@H](CN(C)Cc2ccc(C(=O)O)cc2)[C@@H](C)CN([C@@H](C)CO)C(=O)c2cc(NC(=O)C3CCCCC3)ccc2O1	-2	2	1	x	x	x	x
O=C(c1ccccc1F)N1CC[C@@H]2[C@H]1c1cc(-c3ccccc3)ccc1N[C@@H]2CO	93	-5	x	x	x	x	x
N#Cc1cccc(NC(=O)CCCN2C(=O)c3ccccc3C2=O)c1	x	x	0	x	x	x	x
COC(=O)c1c(C)nc(C)c(C(=O)OC)c1-c1csc(S(=O)(=O)N2CCSCC2)c1	x	x	-1	x	x	x	x
C[C@@H]1CN([C@@H](C)CO)S(=O)(=O)c2ccc(-c3ccccc3F)cc2O[C@H]1CN(C)S(C)(=O)=O	-57	0	-1	x	x	x	x
O=C(Nc1ccccc1)N1CCCCN2[C@@H](CO)[C@@H](c3ccc(-c4ccncc4)cc3)[C@@H]2C1	u	-2	x	91	69	9	19
SMILES	T cruzi growth-1	KDM4C inh	IDH1 mut inh	T cruzi growth-2	T cruzi growth-3	NIH3T3 tox	3T3 cytotox 2
COc1ccccc1NC(=O)N1CCCCN2[C@H](C1)[C@H](c1ccc(-c3cccc(C#N)c3)cc1)[C@@H]2CO	82	-3	x	x	x	x	x
C[C@@H]1CCCCO[C@@H](CN(C)Cc2ccc(C(=O)O)cc2)[C@@H](C)CN([C@H](C)CO)C(=O)c2cc(NC(=O)C3CCCCC3)ccc2O1	-17	1	3	x	x	x	x
N#Cc1cccc(-c2ccc([C@@H]3[C@@H](CO)N4CCCCN(C(=O)Nc5ccccc5)C[C@@H]34)cc2)c1	108*	0	x	107*	70	42*	93*
CCn1c(SCC(=O)Nc2ccccc2OC)nnc1-c1c[nH]c2ccccc12	x	x	0	x	x	x	x
N#C[C@H]1[C@@H](c2ccc(C#CC3CC3)cc2)[C@H](CO)N1C(=O)c1cccc(F)c1	94	2	x	x	x	x	x
O=C(Nc1cccc(F)c1)N1CCCCN2[C@H](C1)[C@H](c1ccc(C#Cc3ccccc3)cc1)[C@@H]2CO	100*	-2	x	101*	u	15	38*
CCC(=O)N(C)C[C@H]1Oc2cc(C#CC3CCCCC3)ccc2S(=O)(=O)N([C@@H](C)CO)C[C@@H]1C	104	0	4	x	x	x	x
C[C@@H]1CN([C@H](C)CO)S(=O)(=O)c2ccc(-c3ccncc3)cc2O[C@H]1CN(C)C(=O)c1cccc(F)c1	113*	-1	0	84	78	2	47*
COc1ccc(C)cc1NC(=O)CN(C)S(=O)(=O)c1ccccc1	x	x	0	x	x	x	x
Cc1ccccc1S(=O)(=O)N1CC[C@@H]2[C@H](CO)Nc3ccc(-c4ccccc4)cc3[C@@H]21	107*	-1	x	102*	u	12	104*
CCc1cnc(N2[C@H](C#N)[C@H](c3ccc(C#CC(C)C)cc3)[C@H]2CO)s1	107*	-1	x	98*	108*	16	26*
CN1C(=O)c2cc(NC(=O)c3cnccn3)ccc2OC[C@H]2O[C@@H](CC(=O)N[C@@H]3CCN(Cc4ccccc4)C3)CC[C@H]21	107*	2	x	97*	88	-27	-20
Cc1ccc(-c2ccc3c(c2)O[C@H](CN(C)Cc2ccccc2)[C@H](C)CN([C@H](C)CO)S3(=O)=O)cc1	121*	0	-1	94	110*	29	106*
CC(=O)c1cccc(-n2c(CCC(=O)O)ccc2-c2ccc(Br)cc2)c1	x	x	0	x	x	x	x
O=C(NCCc1ccccc1)[C@@H]1[C@@H](CO)[C@@H]2Cn3c(cccc3=O)[C@H]1N2C(=O)C1CCC1	u	-1	x	-15	11	-21	0
O=C(C[C@@H]1CC[C@@H]2[C@H](COC[C@H](O)CN2Cc2cccc(Cl)c2)O1)Nc1nccs1	68	-1	x	x	x	x	x
